We go through 14 molecules from ChEMBL document CHEMBL4308922, “Design and Evaluation of Heterobivalent PAR1-PAR2 Ligands as Antagonists of Calcium Mobilization” (ACS Med Chem Lett, 2019).

Calls of active or inactive are those of the source. The calls are words filed in the database; no cut-off is given here.

The species entered for one data set is Homo sapiens. The data set is described as follows: (§1) Antagonist activity at PAR1/PAR2 in human EAhy926 cells assessed as inhibition of SFLLRN-NH2-induced intracellular calcium mobilization preincubated for 15 mins followed by SFLLRN-NH2 addition by Fluo-4-AM dye based fluorescence assay. In kind it is cell-based. The essentials: (§2)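 Cells cultured to confluence over ~48 h in 96-well plates, Fluo-4/AM loaded; antagonist added, then PAR1/2 agonist SFLLRN-NH2 at 3.16 μM. Curves from triplicate wells on a single plate fitted by four-variable nonlinear regression for IC50; SEM reported.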

The target in data set [1] is T1, Proteinase-activated receptor 1 (Homo sapiens) (UniProt P25116).
T1 sequence (whole entry): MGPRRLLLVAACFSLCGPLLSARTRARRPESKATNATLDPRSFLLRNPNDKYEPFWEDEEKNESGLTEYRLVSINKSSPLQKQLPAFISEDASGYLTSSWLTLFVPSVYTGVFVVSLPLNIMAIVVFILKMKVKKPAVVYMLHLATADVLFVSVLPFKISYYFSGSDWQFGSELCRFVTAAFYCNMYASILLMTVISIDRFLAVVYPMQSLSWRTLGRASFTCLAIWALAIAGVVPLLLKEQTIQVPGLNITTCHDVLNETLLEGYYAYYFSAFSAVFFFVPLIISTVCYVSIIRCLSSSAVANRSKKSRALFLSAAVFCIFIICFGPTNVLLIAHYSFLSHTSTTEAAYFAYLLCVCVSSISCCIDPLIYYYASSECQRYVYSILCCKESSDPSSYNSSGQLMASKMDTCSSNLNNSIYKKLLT
The data set is described as follows: (§3) Antagonist activity at PAR1 in human EAhy926 cells assessed as inhibition of TFLLRN-NH2-induced intracellular calcium mobilization preincubated for 15 mins followed by TFLLRN-NH2 addition by Fluo-4-AM dye based fluorescence assay. In kind it is functional, cell-based. The essentials: (§4)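 Adherent cells grown in 96-well plates to confluence (~48 h), loaded with Fluo-4/AM; antagonist added, then PAR1 agonist TFLLRN-NH2 at 5 μM. Concentration–response curves from N = 3 on a single plate, fitted by four-variable nonlinear regression to give IC50; errors as SEM.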

For data set [2], the target named is Proteinase-activated receptor 2 (Homo sapiens) (UniProt P55085). As to the kind of experiment: (§5) Antagonist activity at PAR2 in human EAhy926 cells assessed as inhibition of SLIGKV-NH2-induced intracellular calcium mobilization preincubated for 15 mins followed by SLIGKV-NH2 addition by Fluo-4-AM dye based fluorescence assay. In kind it is functional, cell-based. The essentials: (§6)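 Confluent adherent cells (~48 h growth in 96-well plates) loaded with Fluo-4/AM calcium dye; antagonist added before PAR2 agonist SLIGKV-NH2 at 5 μM. IC50 from four-variable nonlinear regression of concentration–response data, N = 3 on one plate, SEM error bars.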

A short description of data set [3]: as §1. Format: cell-based. Particulars: EA.hy 926. The essentials: as §2
The target of data set [4] is T2, Proteinase-activated receptor 1 (Homo sapiens, UniProt P25116).
T2 sequence (P25116 whole entry): T1 sequence (whole entry)
The data set is described as §3. In kind it is functional, cell-based. The essentials: as §4

The target of data set [5] is T3, Proteinase-activated receptor 2 (Homo sapiens, UniProt P55085).
T3 sequence (P55085 whole entry): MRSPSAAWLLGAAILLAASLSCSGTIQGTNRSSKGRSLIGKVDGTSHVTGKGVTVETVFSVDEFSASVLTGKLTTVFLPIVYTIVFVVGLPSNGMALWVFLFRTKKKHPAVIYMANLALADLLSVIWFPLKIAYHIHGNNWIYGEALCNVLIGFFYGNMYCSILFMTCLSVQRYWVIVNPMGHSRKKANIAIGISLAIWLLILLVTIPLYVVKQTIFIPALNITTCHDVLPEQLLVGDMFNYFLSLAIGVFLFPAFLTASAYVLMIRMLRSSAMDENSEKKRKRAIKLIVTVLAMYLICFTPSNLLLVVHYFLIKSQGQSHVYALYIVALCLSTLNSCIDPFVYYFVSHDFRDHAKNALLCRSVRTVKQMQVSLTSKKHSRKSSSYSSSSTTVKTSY
The data set is described as §5. In kind it is functional, cell-based. Summed up:
as §6

The target of data set [6] is Proteinase-activated receptor 2 (Homo sapiens) (UniProt P55085). As to the kind of experiment: (§7) Antagonist activity at PAR2 in human EAhy926 cells assessed as inhibition of trypsin-induced intracellular calcium mobilization preincubated for 15 mins followed by trypsin addition by Fluo-4-AM dye based fluorescence assay. In kind it is functional, cell-based. The essentials:
(§8)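 Fluo-4/AM-loaded confluent cells; antagonist added before 5 nM trypsin as PAR2-activating protease; calcium mobilization concentration–response fitted for IC50.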

In data set [7] the target is T3, Proteinase-activated receptor 2. The data set is described as follows: (§9) Antagonist activity at PAR2 in human MDA-MB-231 cells assessed as inhibition of SLIGKV-NH2-induced intracellular calcium mobilization preincubated for 15 mins followed by SLIGKV-NH2 addition by Fluo-4-AM dye based fluorescence assay. In kind it is functional, cell-based. Summed up: as §6
Data set [8] has as its target Proteinase-activated receptor 2 (Homo sapiens) (UniProt P55085). Described as §9. In kind it is functional, cell-based. Summed up: as §6
Data set [9] can be described thus: Half life in mouse plasma at 10 uM by LC-MS/MS analysis. In kind it is ADME, cell-free.
For data set [10], the target named is T2, Proteinase-activated receptor 1. As to the kind of experiment: (§10) Antagonist activity at PAR1 in human MDA-MB-231 cells assessed as inhibition of TFLLRN-NH2-induced intracellular calcium mobilization preincubated for 15 mins followed by TFLLRN-NH2 addition by Fluo-4-AM dye based fluorescence assay. In kind it is functional, cell-based. The essentials:
as §4

A short description of data set [11]: (§11) Antagonist activity at PAR1/PAR2 in human MDA-MB-231 cells assessed as inhibition of SFLLRN-NH2-induced intracellular calcium mobilization preincubated for 15 mins followed by SFLLRN-NH2 addition by Fluo-4-AM dye based fluorescence assay. Format: cell-based. Summed up: as §2
In data set [12] the target is T2, Proteinase-activated receptor 1. The data set is described as follows: (§12) Antagonist activity at PAR1 in human EAhy926 cells assessed as inhibition of thrombin-induced intracellular calcium mobilization preincubated for 15 mins followed by thrombin addition by Fluo-4-AM dye based fluorescence assay. Format: functional, cell-based. The essentials: (§13)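 Fluo-4/AM-loaded confluent EA.hy926 monolayers; antagonist added before 1 nM thrombin as activating protease; calcium mobilization curves fitted for IC50.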

The target in data set [13] is T3, Proteinase-activated receptor 2. Described as §7. Format: functional, cell-based. The essentials:
as §8

In data set [14] the target is T1, Proteinase-activated receptor 1 (Homo sapiens). The data set is described as §12. In kind it is functional, cell-based. The essentials:
as §13

Data set [15] shares this target. The description is as §10. Format: functional, cell-based. Summed up:
as §4

The next data set relates to MDA-MB-231. Described as §11. In kind it is cell-based. Summed up:
as §2

As to `CC1(C)CN(C(=O)[C@H]2CC[C@H](C(=O)NCCOCCOCCOCCOCCOCCOCCn3cc(CCC(=O)NCC[C@H](NC(=O)[C@H](Cc4ccc(F)c(F)c4)NC(=O)Nc4ccc5c(CN6CCCC6)nn(Cc6c(Cl)cccc6Cl)c5c4)C(=O)NCc4ccccc4)nn3)CC2)CCN1C(=O)c1cn2nc(-c3ccc(F)cc3)cc(-c3ccc(F)cc3)c2n1`, the inhibition result (in the data set listed under Homo sapiens; in data set [1]; in data set [2]) was “Active” in each case.

Turning to `CC(C)c1cc(-c2ccc(F)cc2)nn2cc(C(=O)N3CCN(C(=O)CCC(=O)NCCOCCOCCOCCOCCOCCOCCOCCOCCn4cc(CCC(=O)NCC[C@H](NC(=O)[C@H](Cc5ccc(F)c(F)c5)NC(=O)Nc5ccc6c(CN7CCCC7)nn(Cc7c(Cl)cccc7Cl)c6c5)C(=O)NCc5ccccc5)nn4)CC3(C)C)nc12`, the IC50 in [3] is 3000 nM; in data set [4] it was 130 nM; in [5], more than 50000 nM.

Turning to `CC(C)c1cc(-c2ccc(F)cc2)nn2cc(C(=O)N3CCN(C(=O)CCC(=O)NCCOCCOCCOCCOCCOCCOCCOCCOCCOCCOCCn4cc(CCC(=O)NCC[C@H](NC(=O)[C@H](Cc5ccc(F)c(F)c5)NC(=O)Nc5ccc6c(CN7CCCC7)nn(Cc7c(Cl)cccc7Cl)c6c5)C(=O)NCc5ccccc5)nn4)CC3(C)C)nc12`, the IC50 was more than 50000 nM in [3], 40 nM in data set [4] and more than 50000 nM in data set [5].

`COCc1cn(CCOCCOCCOCCOCCOCCOCCOCCOCCOCCOCCNC(=O)CCC(=O)N2CCN(C(=O)c3cn4nc(-c5ccc(F)cc5)cc(C(C)C)c4n3)C(C)(C)C2)nn1`: the inhibition entry (in the data set filed under Homo sapiens; in data set [6]) was “inactive” each time. The IC50 is 860 nM in data set [7] and 7000 nM in [5].

In the case of `CC(C)c1cc(-c2ccc(F)cc2)nn2cc(C(=O)N3CCN(C(=O)CCC(=O)NCCOCCOCCOCCOCCOCCOCCn4cc(CCC(=O)NCC[C@H](NC(=O)[C@H](Cc5ccc(F)c(F)c5)NC(=O)Nc5ccc6c(CN7CCCC7)nn(Cc7c(Cl)cccc7Cl)c6c5)C(=O)NCc5ccccc5)nn4)CC3(C)C)nc12`, the IC50 was 3000 nM in [3], 30 nM in [4] and more than 50000 nM in [5].

Regarding `CC1(C)CN(C(=O)[C@H]2CC[C@H](C(=O)NCCOCCOCCOCCOCCOCCOCCOCCOCCOCCOCCn3cc(CCC(=O)NCC[C@H](NC(=O)[C@H](Cc4ccc(F)c(F)c4)NC(=O)Nc4ccc5c(CN6CCCC6)nn(Cc6c(Cl)cccc6Cl)c5c4)C(=O)NCc4ccccc4)nn3)CC2)CCN1C(=O)c1cn2nc(-c3ccc(F)cc3)cc(-c3ccc(F)cc3)c2n1`, the inhibition entry (in the data set filed under Homo sapiens; in [1]; in data set [2]) was “Active” throughout.

Consider `CC1(C)CN(C(=O)[C@H]2CC[C@H](C(=O)O)CC2)CCN1C(=O)c1cn2nc(-c3ccc(F)cc3)cc(-c3ccc(F)cc3)c2n1`, for which the inhibition entry in data set [8] and in data set [2] was “Active” each time.

Regarding `CC1(C)CN(C(=O)[C@H]2CC[C@H](C(=O)NCCOCCOCCOCCOCCOCCOCCOCCOCCn3cc(CCC(=O)NCC[C@H](NC(=O)[C@H](Cc4ccc(F)c(F)c4)NC(=O)Nc4ccc5c(CN6CCCC6)nn(Cc6c(Cl)cccc6Cl)c5c4)C(=O)NCc4ccccc4)nn3)CC2)CCN1C(=O)c1cn2nc(-c3ccc(F)cc3)cc(-c3ccc(F)cc3)c2n1`, the inhibition result (in the data set listed under Homo sapiens; in data set [1]; in [2]) was “Active” throughout.

`CC(C)c1cc(-c2ccc(F)cc2)nn2cc(C(=O)N3CCN(C(=O)CCC(=O)NCCOCCOCCOCCOCCOCCOCCOCCOCCOCCOCCOCCOCCOCCOCCOCCOCCOCCOCCOCCOCCOCCOCCOCCn4cc(CCC(=O)NCC[C@H](NC(=O)[C@H](Cc5ccc(F)c(F)c5)NC(=O)Nc5ccc6c(CN7CCCC7)nn(Cc7c(Cl)cccc7Cl)c6c5)C(=O)NCc5ccccc5)nn4)CC3(C)C)nc12` had a half-life at 10 µM in data set [9] of 5.6 h. The IC50 in data set [10] came to 140 nM; in [11], 3300 nM; in data set [3] it was 150 nM; in data set [4], 180 nM; in data set [12], 360 nM; in data set [7] it was 3500 nM. Besides, the IC50 in data set [5] was found to be 3300 nM. Besides, in [6], the inhibition entry is “inactive”.

As for `CC(C)c1cc(-c2ccc(F)cc2)nn2cc(C(=O)N3CCN(C(=O)CCC(=O)O)CC3(C)C)nc12`, the IC50 worked out at 2 nM in data set [13], 480 nM in data set [7] and 100 nM in data set [5].

As for `NCCOCCOCCOCCOCCOCCOCCOCCOCCn1cc(CCC(=O)NCC[C@H](NC(=O)[C@H](Cc2ccc(F)c(F)c2)NC(=O)Nc2ccc3c(CN4CCCC4)nn(Cc4c(Cl)cccc4Cl)c3c2)C(=O)NCc2ccccc2)nn1`, the IC50 is 10 nM in [10], 74 nM in data set [3] and 97 nM in data set [4]. The inhibition result in data set [14] was “Active”.

In the case of `NCC[C@H](NC(=O)[C@H](Cc1ccc(F)c(F)c1)NC(=O)Nc1ccc2c(CN3CCCC3)nn(Cc3c(Cl)cccc3Cl)c2c1)C(=O)NCc1ccccc1` [RWJ-58259], the IC50 in data set [10] came out at 5 nM.

In the case of `CC(C)c1cc(-c2ccc(F)cc2)nn2cc(C(=O)N3CCN(C(=O)CCC(=O)NCCCCC(=O)NCCOCCOCCOCCOCCOCCOCCOCCOCCOCCOCCOCCOCCOCCOCCOCCOCCOCCOCCOCCOCCOCCOCCOCCn4cc(CCC(=O)NCC[C@H](NC(=O)[C@H](Cc5ccc(F)c(F)c5)NC(=O)Nc5ccc6c(CN7CCCC7)nn(Cc7c(Cl)cccc7Cl)c6c5)C(=O)NCc5ccccc5)nn4)CC3(C)C)nc12`, the inhibition result (in data set [15]; in the data set with MDA-MB-231; in the data set listed under Homo sapiens; in data set [1]; in data set [8]; in data set [2]) was “inactive” each time.

Take `CC(C)c1cc(-c2ccc(F)cc2)nn2cc(C(=O)N3CCN(C(=O)CCC(=O)NCCCCCC(=O)NCCOCCOCCOCCOCCOCCOCCOCCOCCOCCOCCOCCOCCOCCOCCOCCOCCOCCOCCOCCOCCOCCOCCOCCN=[N+]=[N-])CC3(C)C)nc12`: the inhibition result in data set [8] and in data set [2] was “inactive” each time.
